Source: PubChem (several laboratories)
MEKK2wt PB1 HTS: modulators of MEK5 binding to wildtype MEKK2, primary screen, biochemical, multiplex bead flow cytometry, Alexa488-MEK5 | binding response (% of control), % at 10 µM | Alexa488-MEK5 binding to MEKK2 WT; actives lie on both sides | 1.1% of 290,000 active | Mitogen-activated protein kinase kinase kinase 2 (Homo sapiens), Q9Y2U5; in the data active means binding response below about 67% or above about 130%
MEKK2mut PB1 HTS: MEK5 binding signal on mutant MEKK2 PB1, primary screen, biochemical, multiplex bead flow cytometry, Alexa488-MEK5; Alexa488-MEK5 binding to MEKK2 mutant; percent response, % at 10 µM; 0.35% of 290,000 active; in the data active means percent response above about 24%, passing the limit was not always enough
MEKK3 PB1 HTS: modulators of MEKK3-MEK5 PB1 binding, primary screen, biochemical, wildtype MEKK3, multiplex bead flow cytometry, Alexa488-MEK5. bead-based flow cytometry, Alexa488-MEK5 binding to MEKK3; actives lie on both sides; 0 = blocked by unlabeled MEK5, 100 = vehicle. binding response (% of control), % at 10 µM. 1.4% of 290,000 active. AID 1529, 2009;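 active means binding response more than 3 SD above or below the average of its plate-row segment, actives on both sides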;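 further: Alexa488 bead fluorescence after subtracting the streptavidin-only scavenger bead signal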
UBC13 inh: UBC13 polyubiquitin chain formation inhibitors, primary screen, biochemical, TR-FRET, uHTS; Ubiquitin-conjugating enzyme E2 N (Homo sapiens), P61088; inhibition, % at 20 µM; 0.47% of 330,000 active; in the data active means inhibition above about 45%, passing the limit was not always enough
Target sequence (P61088 whole entry, looked up): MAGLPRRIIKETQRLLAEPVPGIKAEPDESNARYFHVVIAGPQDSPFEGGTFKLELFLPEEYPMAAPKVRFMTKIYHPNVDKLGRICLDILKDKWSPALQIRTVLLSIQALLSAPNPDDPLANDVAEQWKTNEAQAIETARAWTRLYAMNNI
Apaf1 inhib: inhibitors of human Apaf-1 apoptosome, primary screen, biochemical, DEVD-Rh110 fluorescence, uHTS | reconstituted apoptosome caspase-3 activity | inhibition, % at 20 µM | 0.71% of 330,000 active; active means inhibition of at least 40% at 20 µM;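 further: plate controls were DMSO wells for no effect and DEVD-CHO caspase inhibitor wells for full effect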
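System: reconstituted apoptosome with Apaf-1, cytochrome c, caspase-9, procaspase-3, dATP; Signal: Rh110 fluorescence intensity; Schedule: 30 min compound preincubation, 50 min activation, room temperature; Reagent: cytochrome c trigger plus (Z-DEVD)2-Rh110 caspase-3 substrate.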
PREPL inh: PREPL enzyme inhibitors, primary screen, biochemical, fluorescence polarization. Prolyl endopeptidase-like (Homo sapiens), Q4J6C6. recombinant PREPL, fluorescence polarization activity-based probe. inhibition, % at 5.96 µM. 0.68% of 320,000 active;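 further: 0% = enzyme with DMSO and 100% = wells lacking enzyme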
PREPL confirm: human PREPL enzyme inhibitors, confirmation, biochemical, fluorescence polarization; recombinant PREPL, fluorescence polarization activity probe; shares compounds with PREPL inh; inhibition, % at 5.96 µM; 67% of 2,000 active; AID 2803, 2010;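 further: 0% = protein with DMSO and 100% = wells lacking protein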
Starred values were filed as active, the others as inactive; . = not tested or not shown; [ ] = dose if it differs, or a comment. A selection: hits, their analogues and other compounds. The true share with any hit is near 3.1%. Unless noted, no stated cut-off is given here; in the data, active means inhibition above about 43%; inactive means the rest.

SMILES	MEKK2wt PB1 HTS	MEKK2mut PB1 HTS	MEKK3 PB1 HTS	UBC13 inh	Apaf1 inhib	PREPL inh	PREPL confirm
CC1CN(C(=O)c2cc(Br)c(Br)s2)CC(C)O1 (centres undefined)	.	.	.	6	32	13	.
CC(C)C(=O)Nc1ccc2nn(-c3ccc(F)cc3)nc2c1	97	2	100	11	-95	6	.
Cc1ccc(NC(=O)NC(=O)CN2CCCC2c2ccc3c(c2)OCCO3)cc1C (centres undefined)	.	.	.	6	20	-11	.
Cc1ccc2c(c1)-n1c(nc3cc(Cl)ccc3c1=O)C(Cc1ccccc1)NC2=O (centres undefined)	.	.	.	16	11	13	.
c1ccn(-c2ccc(-c3ccn[nH]3)cc2)c1	95	-5	99	-3	-6	-13	.
Cn1c(N)c(C(=O)COC(=O)/C=C/c2cccc(F)c2)c(=O)n(C)c1=O	.	.	.	3	0	44*	40
Cc1ccc2c(c1)C1CN(C)CCC1N2Sc1ccccc1[N+](=O)[O-] (centres undefined)	109	6	99	-4	26	45*	38
CC[n+]1c(/C=C/c2cc([N+](=O)[O-])ccc2O)ccc2ccccc21	95	0	94	-16	9	36	.
Cc1ccc(Nc2c(-c3ccccn3)nc3ccc(C)cn23)cc1	115	11	106	22	11	63*	69*
N#C/C(=C\C1CC2C=CC1C2)c1nc2ccccc2[nH]1 (centres undefined)	93	-2	98	7	9	48*	9
CCN1C(=O)/C(=C2/Sc3ccccc3N2CC)SC1=S	95	-1	99	-7	3	10	.
COc1ccc(-c2cn(Cc3ccc4c(c3)C(=O)c3ccccc3C4=O)nn2)cc1	103	0	103	-6	1	48*	37
O=C(COC(=O)CCc1c[nH]c2ccccc12)Nc1cc([N+](=O)[O-])ccc1Cl	100	-1	113	18	9	46*	43
C=C1SC(Nc2c(C)cc(C)cc2C)=NC12CCCCC2	123	18	103	22	-12	-2	.
COc1ccc(N2CCN(c3cc(C)nc4ccc(OC)cc34)CC2)cc1	101	-6	101	-8	6	43*	50*
Oc1ccc(/C=N/Nc2ccnc3cc(Cl)ccc23)c(O)c1O	107	6	96	-13	23	26	.
O=C(Cc1ccc(Br)cc1)NCc1ccccc1	100	-1	96	1	-2	3	.
CSc1ccc(-c2nc3cnccn3c2Nc2ccc3c(c2)OCO3)cc1	98	-1	107	-10	22	50*	48*
C=CCn1c(N2CCN(c3ccc(OC)cc3)CC2)nc2c1c(=O)[nH]c(=O)n2C	103	3	104	12	-5	49*	38
O=C(NNC(=S)NCC1CCCO1)c1cc(Br)ccc1Cl (centres undefined)	105	7	99	-3	13	1	.
CSCC(C)N1CCC(CCC(=O)NC2CC2)CC1 (centres undefined)	102	6	103	7	-17	-3	.
O=[N+]([O-])c1ccc(C(O)CN=Cc2ccc(O)cc2O)cc1 (centres undefined)	90	-6	101	-1	-12	49*	11
O=C(c1cccc(NS(=O)(=O)c2ccc(F)c(F)c2)c1)N1CCCCC1	.	.	.	-1	-5	.	.
CC1=C(C)CC(C(=O)NC2CCN(C(C)C)CC2)C(C(=O)O)C1 (centres undefined)	106	4	104	-2	10	11	.
Cc1nn(Cc2ccccc2)c(C)c1CNC(=O)CN=C1NS(=O)(=O)c2ccccc21	.	.	.	5	1	.	.
